Columns and labels:
Type in all cases: functional
[1] = Cytotoxicity against human ovarian cancer cells assessed as growth inhibition after 48 hrs by SRB assay; settings: Cancer cell lines
In short: (§1)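 Values come from the NCI-60 five-dose panel (0.01–100 µM). The subpanel MID is the mean GI50 over the lines of that tumour subpanel. The selectivity ratio is the full-panel MID divided by the subpanel MID; 3–6 is rated moderate and >6 high.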

A498 = assay: Cytotoxicity against human A498 cells after 48 hrs by SRB assay; settings: A498, 48 h
In short: (§2)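 NCI-60 human tumour cell panel screen, second stage, run by the NCI Developmental Therapeutics Program. Compounds were tested at five concentrations (0.01, 0.1, 1, 10 and 100 μM). Percentage growth was plotted against log10 concentration for each cell line. GI50, TGI and LC50 were taken from these dose-response curves.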

[2] = Cytotoxicity against human non-small cell lung cancer cells assessed as growth inhibition after 48 hrs by SRB assay; settings: Cancer cell lines; in short: as §1
MCF7 = assay: Cytotoxicity against human MCF7 cells after 48 hrs by SRB assay; settings: MCF7, 48 h; in short: as §2
BT-549 = assay: Cytotoxicity against human BT549 cells after 48 hrs by SRB assay; settings: BT-549, 48 h; in short: as §2
SR = assay: Cytotoxicity against human SR cells after 48 hrs by SRB assay
In short: (§3)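 NCI-60 five-dose study run by NCI DTP at 0.01, 0.1, 1, 10 and 100 µM. Percentage growth at each level was plotted against log10 concentration for each line, and GI50, TGI and LC50 were read from the dose-response curves.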

CCRF-CEM = assay: Cytotoxicity against human CCRF-CEM cells after 48 hrs by SRB assay; in short: as §2
[3] = Cytotoxicity against human prostate cancer cells assessed as growth inhibition after 48 hrs by SRB assay; settings: Cancer cell lines; in short: as §1
SK-MEL-5 = assay: Cytotoxicity against human SK-MEL-5 cells after 48 hrs by SRB assay; settings: SK-MEL-5, 48 h
In short: (§4)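 Second-stage NCI-60 panel run by the NCI Developmental Therapeutics Program, covering nine tumour subpanels. Five concentrations were tested: 0.01, 0.1, 1, 10 and 100 μM. Percentage growth at each level was plotted against log10 drug concentration. GI50, TGI and LC50 were read from these dose-response curves. Subpanel MID values were divided into the full-panel MID to give selectivity ratios.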

Malme-3M = assay: Cytotoxicity against human MALME-3M cells after 48 hrs by SRB assay; in short: as §2
SK-MEL-2 = assay: Cytotoxicity against human SK-MEL-2 cells after 48 hrs by SRB assay; settings: SK-MEL-2, 48 h; in short: as §4
786-0 = assay: Cytotoxicity against human 786-0 cells after 48 hrs by SRB assay; settings: 786-0, 48 h; in short: as §2
HCC 2998 = assay: Cytotoxicity against human HCC2998 cells after 48 hrs by SRB assay; settings: HCC 2998, 48 h; in short: as §2
RXF 393 = assay: Cytotoxicity against human RXF393 cells after 48 hrs by SRB assay; settings: RXF 393, 48 h; in short: as §4
NCI-H226 = assay: Cytotoxicity against human NCI-H226 cells after 48 hrs by SRB assay; settings: NCI-H226, 48 h; in short: as §4
ACHN = assay: Cytotoxicity against human ACHN cells after 48 hrs by SRB assay; in short: as §2
LOX IMVI = assay: Cytotoxicity against human LOXIMVI cells after 48 hrs by SRB assay; in short: as §2
M14 = assay: Cytotoxicity against human M14 cells after 48 hrs by SRB assay; settings: M14, 48 h; in short: as §2
OVCAR-5 = assay: Cytotoxicity against human OVCAR5 cells after 48 hrs by SRB assay; settings: OVCAR-5, 48 h; in short: as §4
[4] = Cytotoxicity against human CNS cancer cells assessed as growth inhibition after 48 hrs by SRB assay; settings: Cancer cell lines
In short: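 NCI-60 five-dose data (0.01–100 μM) were grouped by tumour subpanel. A subpanel mean (MID) of GI50 was computed for the CNS cancer lines. A selectivity ratio was obtained as full-panel MID divided by subpanel MID: 3–6 counts as moderate, >6 as high.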

PC-3 = assay: Cytotoxicity against human PC3 cells after 48 hrs by SRB assay; settings: PC-3, 48 h; in short: as §4
HOP-62 = assay: Cytotoxicity against human HOP62 cells after 48 hrs by SRB assay; settings: HOP-62, 48 h; in short: as §2
MDA-MB-231 = assay: Cytotoxicity against human MDA-MB-231 cells after 48 hrs by SRB assay; settings: MDA-MB-231, 48 h; in short: as §4
MDA-MB-435 = assay: Cytotoxicity against human MDA-MB-435 cells after 48 hrs by SRB assay; settings: MDA-MB-435, 48 h; in short: as §4
T47D = assay: Cytotoxicity against human T47D cells after 48 hrs by SRB assay; in short: as §3
OVCAR-4 = assay: Cytotoxicity against human OVCAR4 cells after 48 hrs by SRB assay; settings: OVCAR-4, 48 h; in short: as §4
[5] = Cytotoxicity against human Hs578T cells after 48 hrs by SRB assay; settings: Hs-578T; in short: as §2
MOLT-4 = assay: Cytotoxicity against human MOLT4 cells after 48 hrs by SRB assay; settings: MOLT-4, 48 h; in short: as §4
NCI-H322M = assay: Cytotoxicity against human NCI-H322M cells after 48 hrs by SRB assay; in short: as §4
[6] = Cytotoxicity against human melanoma cells assessed as growth inhibition after 48 hrs by SRB assay; settings: Melanoma cell; in short: as §1

CC(C)Sc1cc2c(c3nsnc13)C(=O)c1ccccc1C2=O
GI50 [1]: 1080 nM | GI50 (A498): 560 nM | LC50 (concentration killing 50% of cells) (A498): 23600 nM | TGI (A498): 4280 nM | GI50 [2]: 1810 nM | GI50 (MCF7): 1710 nM | LC50 (concentration killing 50% of cells) (MCF7): 8420 nM | TGI (MCF7): 3800 nM | GI50 (BT-549): 2190 nM | LC50 (BT-549): 29800 nM | TGI (BT-549): 8380 nM | GI50 (SR): 310 nM | LC50 (SR): 7460 nM | TGI (SR): 1190 nM | LC50 (CCRF-CEM): > 100000 nM | TGI (CCRF-CEM): 580 nM | GI50 [3]: 850 nM | GI50 (SK-MEL-5): 1290 nM | LC50 (SK-MEL-5): 5230 nM | TGI (SK-MEL-5): 2600 nM | GI50 (Malme-3M): 1120 nM | LC50 (Malme-3M): 5030 nM | TGI (Malme-3M): 2380 nM | GI50 (SK-MEL-2): 990 nM | LC50 (SK-MEL-2): 5870 nM | TGI (SK-MEL-2): 2420 nM | GI50 (786-0): 2750 nM | LC50 (concentration killing 50% of cells) (786-0): 34900 nM | TGI (786-0): 8140 nM | GI50 (HCC 2998): 3460 nM | LC50 (HCC 2998): 34900 nM | TGI (HCC 2998): 11100 nM | GI50 (RXF 393): 1770 nM | LC50 (concentration killing 50% of cells) (RXF 393): 16900 nM | TGI (RXF 393): 4830 nM | GI50 (NCI-H226): 1830 nM | LC50 (concentration killing 50% of starting cells) (NCI-H226): 14600 nM | TGI (NCI-H226): 4640 nM | GI50 (ACHN): 1250 nM | LC50 (ACHN): 8500 nM | TGI (ACHN): 3260 nM | GI50 (LOX IMVI): 340 nM | TGI (LOX IMVI): 1310 nM | CC50 (LOX IMVI; read-out: LC50 (the source's name)): 4730 nM | GI50 (M14): 1540 nM | LC50 (M14): 6530 nM | TGI (M14): 3180 nM | GI50 (OVCAR-5): 2070 nM | LC50 (OVCAR-5): 7940 nM | TGI (OVCAR-5): 4050 nM | GI50 [4]: 1790 nM | GI50 (PC-3): 250 nM | LC50 (concentration killing 50% of cells) (PC-3): 75400 nM | TGI (PC-3): 1380 nM | GI50 (HOP-62): 2100 nM | LC50 (HOP-62): 24200 nM | TGI (HOP-62): 6530 nM | GI50 (MDA-MB-231): 290 nM | LC50 (concentration killing 50% of cells) (MDA-MB-231): 4900 nM | TGI (MDA-MB-231): 1410 nM | GI50 (MDA-MB-435): 200 nM | LC50 (MDA-MB-435): 740 nM | TGI (MDA-MB-435): 390 nM | GI50 (T47D): 380 nM | LC50 (concentration killing 50% of cells) (T47D): 9110 nM | TGI (T47D): 2150 nM | GI50 (OVCAR-4): 360 nM | LC50 (OVCAR-4): 3670 nM | TGI (OVCAR-4): 1340 nM | GI50 [5]: 1620 nM | LC50 [5]: > 100000 nM | TGI [5]: 6270 nM | GI50 (MOLT-4): 180 nM | LC50 (MOLT-4): > 100000 nM | TGI (MOLT-4): 490 nM | GI50 (NCI-H322M): 2850 nM | LC50 (concentration causing 50% net cell kill) (NCI-H322M): 38700 nM | TGI (NCI-H322M): 11000 nM | GI50 [6]: 1120 nM
